Data taken from PMC8346222 (Science Advances, 2021).
Converted amounts (≈) assume the structure as drawn.

Experiments:
Experiment in all cases: Minimum inhibitory concentration, broth microdilution
Format in all cases: cell-based
[1] = test system: Klebsiella pneumoniae NR-41920; settings: NR41920, read-out: Minimum inhibitory concentration
Procedure, shortened: (§1)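 Broth microdilution per CLSI: test agents serially diluted across plates. Inoculum set to 0.5 McFarland, diluted in cation-adjusted Mueller Hinton broth to ~5 × 10^5 CFU/ml, then incubated aerobically at 37°C for 16 to 18 h. Gentamicin and imipenem were run as control antibiotics.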

[2] = test system: Pseudomonas aeruginosa NR-50573; settings: NR50573, read-out: Minimum inhibitory concentration
Procedure, shortened: as §1

[3] = test system: Escherichia coli ATCC 2452; settings: ATCC2452, read-out: Minimum inhibitory concentration
Procedure, shortened: as §1

[4] = test system: Escherichia coli ATCC 2469; settings: ATCC2469, read-out: Minimum inhibitory concentration
Procedure, shortened: as §1

SMILES	MIC [1] [µg/mL]	MIC [2] [µg/mL]	MIC [3] [µg/mL]	MIC [4] [µg/mL]
C[C@@H](O)[C@H]1C(=O)N2C(C(=O)O)=C(SCCN=CN)C[C@H]12 [Imipenem]	8 (≈ 26.7 µM)	1 (≈ 3.34 µM)	16 (≈ 53.4 µM)	16 (≈ 53.4 µM)
CNC(C)C1CCC(N)C(OC2C(N)CC(N)C(OC3OCC(C)(O)C(NC)C3O)C2O)O1 (centres unmarked) [Gentamicin]	64 (≈ 134 µM)	1 (≈ 2.09 µM)	> 64	> 64
